For orientation: IC50 means the concentration that gives 50% inhibition.

Results on five compounds are retold here after ChEMBL document CHEMBL4387738 (Bioorg Med Chem Lett, 2019).

For assay [1], the system named is HCT-116. As to the kind of experiment: Induction of apoptosis in human HCT116 cells assessed as late apoptotic cells at 5 to 25 uM incubated for 24 hrs by Annexin-V-FITC/propidium iodide staining based flow cytometric method relative to taxol. Format: functional, cell-based. The procedure, abridged: (§1)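 HCT116 cells exposed to 5, 10 or 25 μM for 24 h, then stained with annexin V and propidium iodide and analysed by flow cytometry. DMSO was the negative control and Taxol the apoptosis control. Total apoptosis counted all annexin V-positive cells, early apoptosis was annexin V-positive/PI-negative, and late apoptosis was annexin V/PI double-positive.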
In general terms: In flow cytometry, cells or beads pass a laser one at a time.

For assay [2], the target named is Endoplasmic reticulum chaperone BiP (Homo sapiens) (UniProt P11021). The experiment in a line: Inhibition of GRP78 (26 to 636 residues) (unknown origin) expressed in Escherichia coli BL21 DE3 cells pre-incubated for 10 mins before FITC-NRLLLTG fluorescent peptide addition in presence of 20 uM ADP followed by further incubation for 2 hrs by fluorescence polarization assay. The procedure, abridged:
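Fluorescence polarization competition assay in 384-well format. Full-length GRP78 (0.75 μM) was held in the ADP-bound closed state with FITC-NRLLLTG (100 nM), and loss of polarization was read. DMSO was the negative control and heat-denatured GRP78 the positive control. IC50 was taken from a 10-point dose response.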
(Fluorescence polarisation rises when a labelled molecule tumbles more slowly, as on binding a larger partner.)

Assay [3] relates to HCT-116. As to the kind of experiment: Induction of apoptosis in human HCT116 cells 25 uM incubated for 16 to 48 hrs by Annexin-V-FITC/propidium iodide staining based flow cytometric method. Format: functional, cell-based. The settings on record: TDE = time-dependent effect. The procedure, abridged: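 Time course in HCT116 cells. After treatment, cells were stained with annexin V and propidium iodide and analysed by flow cytometry. Early apoptosis was scored as annexin V+/PI−, late apoptosis as annexin V+/PI+. DMSO served as the negative control and Taxol as the apoptosis control.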

Assay [4] concerns HCT-116. The experiment in a line: Induction of apoptosis in human HCT116 cells assessed as apoptotic cells at 10 uM incubated for 24 hrs by Annexin-V-FITC/propidium iodide staining based flow cytometric method relative to taxol. In kind it is functional, cell-based. The procedure, abridged: as §1
Assay [5] has as its system HCT-116. As to the kind of experiment: Induction of apoptosis in human HCT116 cells assessed as increase in apoptotic cells at 25 uM incubated for 24 hrs by Annexin-V-FITC/propidium iodide staining based flow cytometric method relative to taxol. In kind it is functional, cell-based. The procedure, abridged: as §1
A short description of assay [6]: Inhibition of bacterial DnaK pre-incubated for 10 mins before FITC-NRLLLTG fluorescent peptide addition in presence of 20 uM ADP followed by further incubation for 2 hrs by fluorescence polarization assay. On the set-up: species or system Bacteria. The essentials:
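Repeat of the GRP78 fluorescence-polarization substrate-binding assay with the bacterial HSP70 DnaK in place of GRP78. The FITC-NRLLLTG peptide binds the substrate-binding domain in the ADP-bound closed state, raising polarization; inhibitors keep polarization low. Compound was tested in dose response and the IC50 derived. DnaK construct and concentration are not given.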

Assay [7] deals with HCT-116. As to the kind of experiment: Induction of autophagy in human HCT116 cells assessed as reduction in LC3-1 level at 2 to 10 uM after 16 hrs by Western blot analysis.
The test system of assay [8] is HCT-116. As to the kind of experiment: Induction of autophagy in human HCT116 cells assessed as increase in LC3-2 level at 2 to 10 uM after 16 hrs by Western blot analysis. Background: A western blot detects proteins with antibodies after separation by electrophoresis.
The test system of assay [9] is HCT-116. As to the kind of experiment: Induction of apoptosis in human HCT116 cells assessed as increase in early apoptotic cells at 5 to 25 uM incubated for 24 hrs by Annexin-V-FITC/propidium iodide staining based flow cytometric method relative to taxol. In kind it is functional, cell-based. The procedure, abridged:
as §1

Assay [10] relates to HCT-116. The experiment in a line: Induction of autophagy in human HCT116 cells assessed as reduction in p62 level at 2 to 10 uM after 16 hrs by Western blot analysis.
The test system of assay [11] is HCT-116. The experiment in a line: Induction of apoptosis in human HCT116 cells at 5 to 25 uM incubated for 24 hrs by Annexin-V-FITC/propidium iodide staining based flow cytometric method. Format: functional, cell-based. The procedure, abridged:
as §1

Calls of active or inactive are those of the source. No cut-off for these calls is given here.

Sequence of Endoplasmic reticulum chaperone BiP (Homo sapiens) (P11021 whole entry, the tested form may be a part): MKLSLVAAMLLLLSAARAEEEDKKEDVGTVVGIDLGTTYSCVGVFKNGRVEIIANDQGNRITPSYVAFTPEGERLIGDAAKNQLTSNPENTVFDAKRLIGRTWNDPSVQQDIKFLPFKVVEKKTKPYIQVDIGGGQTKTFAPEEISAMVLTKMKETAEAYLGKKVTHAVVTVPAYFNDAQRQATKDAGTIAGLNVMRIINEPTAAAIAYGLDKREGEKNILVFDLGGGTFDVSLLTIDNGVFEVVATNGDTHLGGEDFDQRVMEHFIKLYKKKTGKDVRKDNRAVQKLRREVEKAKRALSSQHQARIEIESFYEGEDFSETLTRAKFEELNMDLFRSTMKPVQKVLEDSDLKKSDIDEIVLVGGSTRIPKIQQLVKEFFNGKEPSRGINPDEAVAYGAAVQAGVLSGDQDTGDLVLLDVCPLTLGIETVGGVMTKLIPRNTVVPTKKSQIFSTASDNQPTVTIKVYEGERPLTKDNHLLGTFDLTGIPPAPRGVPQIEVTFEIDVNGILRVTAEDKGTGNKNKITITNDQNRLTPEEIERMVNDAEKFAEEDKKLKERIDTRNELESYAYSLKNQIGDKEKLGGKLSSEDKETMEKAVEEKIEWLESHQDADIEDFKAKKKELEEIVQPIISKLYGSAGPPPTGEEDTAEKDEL

As to `CC(=O)O[C@H]1C(=O)[C@@]2(C)[C@H]([C@H](OC(=O)c3ccccc3)[C@]3(O)C[C@H](OC(=O)[C@H](O)[C@@H](NC(=O)c4ccccc4)c4ccccc4)C(C)=C1C3(C)C)[C@]1(OC(C)=O)CO[C@@H]1C[C@@H]2O`, the result in the assay with HCT-116 [1] was Active.
For the compound `Oc1c(Cl)cc(Cl)c(Cl)c1Sc1c(O)c(Cl)cc(Cl)c1Cl`, in [2], the inhibition entry is “Active”.
Still for that read-out and setting: the entry for `Oc1c(Cl)cc(Cl)cc1Cc1cc(Cl)cc(Cl)c1O` is “Active”; for `Oc1c(Cl)cc(Cl)cc1Sc1cc(Cl)cc(Cl)c1O` it is “Active”.
For the compound `Oc1c(Cl)cc(Cl)c(Cl)c1Cc1c(O)c(Cl)cc(Cl)c1Cl` [HEXACHLOROPHENE], the Activity entry in the assay with HCT-116 [3] was “Tde”; in the assay on HCT-116 [11] it was “Dose-dependent effect”. Besides, the result with HCT-116 [4], in the assay with HCT-116 [5], in the assay with HCT-116 [7], in the assay with HCT-116 [8], in the assay on HCT-116 [9] and in the assay on HCT-116 [10] was Active. The result with HCT-116 [1] was Active. The inhibition entry in assay [2] was “Dose-dependent effect”. Besides, the IC50 in assay [6] was 51.6 µM.
